From ChEMBL document CHEMBL5712908, “A genome-wide RNAi screen reveals essential therapeutic targets of breast cancer stem cells” (2019)
Active and inactive are the calls of the source.

Experiments:
SUM149PT [1] = assay: Synergistic anticancer activity against human SUM149 cells assessed as decrease in docetaxel induced primary tumor sphere formation at 62 nM incubated for 72 hrs in presence of salinomycin by Extreme limiting dilution analysis; assay type: functional, cell-based
Summary of the method: (§1)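 72 h adherent pretreatment (Sal/JQ1 62 nM/62 nM; docetaxel added at 2 nM where used), then single cells plated in ultra-low attachment 96-well plates in serum-free mammary epithelium basal medium at 25/10/5/3/2/1 cells/well (18–36 wells/condition). Wells with ≥1 sphere after 10 days scored positive; sphere-forming frequency by ELDA. Secondary spheres from dissociated primary spheres. n = 4; pairwise chi-square.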

SUM149PT [2] = assay: Synergistic anticancer activity against human SUM149 cells assessed as decrease in docetaxel induced ALDHbr cells at 62 nM in presence of salinomycin by LSR2 cytometer analysis; assay type: functional, cell-based
Summary of the method: (§2)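 SUM159 or SUM149 cells treated 72 h in adherent conditions; docetaxel combined with other drugs at 2 nM; combination doses chosen from synergy distributions (Sal/JQ1 62 nM/62 nM). ALDEFLUOR staining with DEAB control, flow cytometry on LSR2. n = 8; Student's t-test; mean ± SD.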

SUM-159-PT [3] = assay: Anticancer activity against human SUM159 cells assessed as decrease in primary tumor sphere formation incubated for 72 hrs by Extreme limiting dilution analysis; assay type: functional, cell-based
Summary of the method: (§3)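 Cells drug-treated in adherent culture for 72 h, then plated as single cells in ultra-low attachment 96-well plates in serum-free mammary epithelium basal medium. Plating at 25/10/5/3/2/1 cells per well, 18–36 wells per condition. Wells with ≥1 sphere after 10 days scored positive. Secondary spheres were made by dissociating primary spheres. Frequency by ELDA; n = 4; pairwise chi-square test.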

Breast cancer cell line [4] = assay: Synergistic antitumor activity against human CRCM404 negative breast cancer cells xenografted in NSG mouse model of PDX assessed as reduction metastasis formation in liver at 50 mg/kg, ip 5 out of 7 for 2 weeks cotreated with salinomycin; assay type: functional, organism-based
Summary of the method: (§4)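 Luciferase-expressing PDX cells sorted H2Kd⁻ and viable, 100,000 in 100 μl PBS injected in NSG tail vein. From the next day, salinomycin 3 mg/kg i.p. daily and/or JQ1 50 mg/kg i.p. 5 of 7 days for 2 weeks. Lungs and liver imaged by bioluminescence after i.p. luciferin 30 mg/kg; normalised photon flux; 10 mice/group; Wilcoxon test.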

SUM-159-PT [5] = assay: Anticancer activity against human SUM159 cells assessed as decrease in secondary tumor sphere formation incubated for 72 hrs by Extreme limiting dilution analysis; assay type: functional, cell-based; summary of the method: as §3
SUM149PT [6] = assay: Anticancer activity against human SUM149 cells assessed as ALDHbr cells at 10 uM by LSR2 cytometer (reference value: 4.8%); assay type: functional
SUM-159-PT [7] = assay: Synergistic anticancer activity against human SUM159 cells assessed as decrease in primary tumor sphere formation at 62 nM incubated for 72 hrs in presence of salinomycin by Extreme limiting dilution analysis; assay type: functional; summary of the method: as §1
Breast cancer cell line [8] = assay: Antitumor activity against human reimplanted CRCM494 negative breast cancer cells orthotopically xenografted in NSG mouse model of PDX assessed as reduction tumor volume at 50 mg/kg, ip 5 out of 7 for 2 weeks by limiting dilation analysis; assay type: functional, organism-based
Summary of the method: (§5)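 After 2 weeks of i.p. treatment (3 mg/kg daily or 50 mg/kg 5 of 7 days), dissociated PDX tumour cells reimplanted into secondary NSG mice at 50, 500 or 5,000 cells. A mouse counted as tumour-bearing once a tumour reached 10 mm. bCSC frequency per 10,000 cells estimated by ELDA; pairwise chi-square test.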

Breast cancer cell line [9] = assay: Synergistic antitumor activity against human CRCM404 negative breast cancer cells orthotopically xenografted in NSG mouse model of PDX assessed as reduction ALDHbr cells at 50 mg/kg, ip 5 out of 7 for 2 weeks cotreated with salinomycin by LSR2 cytometer analysis; assay type: functional
Breast cancer cell line [10] = assay: Antitumor activity against human reimplanted CRCM434 negative breast cancer cells orthotopically xenografted in NSG mouse model of PDX assessed as reduction tumor volume at 50 mg/kg, ip 5 out of 7 for 2 weeks by limiting dilation analysis; assay type: functional, organism-based; summary of the method: as §5
SUM-159-PT [11] = assay: Synergistic anticancer activity against human SUM159 cells expressing BFP assessed as reduction in ALDHbr cell 50 nM in presence of salinomycin by LSR2 cytometer analysis; assay type: functional
SUM-159-PT [12] = assay: Anticancer activity against human SUM159 cells expressing BFP assessed as reduction in ALDHbr cell at 5 to 500 nM by LSR2 cytometer analysis; assay type: functional, cell-based; conditions: dose 5-500 nM
SUM-159-PT [13] = assay: Synergistic anticancer activity against human SUM159 cells assessed as decrease in docetaxel induced ALDHbr cells at 62 nM in presence of salinomycin by LSR2 cytometer analysis; assay type: functional, cell-based; summary of the method: as §2
Breast cancer cell line [14] = assay: Antitumor activity against human CRCM494 negative breast cancer cells orthotopically xenografted in NSG mouse model of PDX assessed as reduction in tumor volume at 50 mg/kg, ip 5 out of 7 for 2 weeks; assay type: functional, organism-based
Summary of the method: (§6)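 Chemo-naïve triple-negative PDX cells injected at 100,000 per fat pad, two fat pads per NSG mouse. At ~80 mm³ tumours, mice received i.p. 3 mg/kg daily for 14 days or 50 mg/kg 5 of 7 days for 2 weeks; placebo was DMSO/HPCD 10% (1:9). Five mice (10 tumours) per group. Tumour growth monitored; after 2 weeks tumours dissociated, mouse cells excluded via anti-H2Kd, ALDHbr measured by ALDEFLUOR flow cytometry and normalised to vehicle.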

Breast cancer cell line [15] = assay: Antitumor activity against human CRCM404 negative breast cancer cells orthotopically xenografted in NSG mouse model of PDX assessed as reduction in tumor volume at 50 mg/kg, ip 5 out of 7 for 2 weeks; assay type: functional, organism-based; summary of the method: as §6
SUM-159-PT [16] = assay: Synergistic apoptosis in human SUM159 cells expressing ALDHbr at 500 nM incubated for 72 hrs in presence of salinomycin by ALDEFLUOR/YO-PRO-3/ Hoechst 33342 staining based high content imaging microscopic analysis; assay type: functional, cell-based
Summary of the method: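 SUM159 cells seeded at 3,000 cells/well in collagen-coated 96-well plates. Drug added at 6, 24 and 48 h post-seeding. Cisplatin served as positive control and 0.1% v/v DMSO as vehicle control. At 72 h post-seeding, cells were stained with ALDEFLUOR, YO-PRO-3 (1/4,000) and Hoechst 33342 (10 μg/ml) in ALDEFLUOR buffer for 30 min at 37°C, then imaged on ice by high-content microscopy, 9 fields/well. DEAB set the ALDHbr gate. YO-PRO-3⁺ fraction per subpopulation was gated against untreated cells.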

Breast cancer cell line [17] = assay: Synergistic antitumor activity against human CRCM434 negative breast cancer cells xenografted in NSG mouse model of PDX assessed as reduction metastasis formation in lung at 50 mg/kg, ip 5 out of 7 for 2 weeks cotreated with salinomycin; assay type: functional, organism-based; summary of the method: as §4
Breast cancer cell line [18] = assay: Synergistic antitumor activity against human CRCM404 negative breast cancer cells xenografted in NSG mouse model of PDX assessed as reduction metastasis formation in lung at 50 mg/kg, ip 5 out of 7 for 2 weeks cotreated with salinomycin; assay type: functional, organism-based; summary of the method: as §4
SUM-159-PT [19] = assay: Anticancer activity against human SUM159 cells expressing BFP assessed as reduction in ALDHbr cell at 50 nM by LSR2 cytometer analysis; assay type: functional

Cc1sc2c(c1C)C(c1ccc(Cl)cc1)=N[C@@H](CC(=O)OC(C)(C)C)c1nnc(C)n1-2
2: fold change (FC) (Breast cancer cell line [9]) | fold change (FC) (SUM-159-PT [19])
4: fold change (FC) (SUM-159-PT [11])
active: Activity (SUM149PT [1]) | Activity (SUM149PT [2]) | Activity (SUM-159-PT [3]) | Activity (Breast cancer cell line [4]) | Activity (SUM-159-PT [5]) | Activity (Breast cancer cell line [8]) | Activity (Breast cancer cell line [10]) | Activity (SUM-159-PT [12]) | Activity (SUM-159-PT [13]) | Activity (Breast cancer cell line [14]) | Activity (Breast cancer cell line [15]) | Activity (SUM-159-PT [16]) | Activity (Breast cancer cell line [17]) | Activity (Breast cancer cell line [18])
5.1%: Activity (SUM149PT [6])
2.4: fold change (FC) (SUM-159-PT [7])
